# Source: PubChem BioAssay
# This is one part of the list. A number with no mark means an inactive call. Active and inactive are the calls of the source.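 How the source made its calls, unless noted: active means mean percent activation of the reporter above a cutoff set as the average over tested compounds plus their standard deviation; inactive means the rest.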
# Assays:
# [1] = target: Oxysterols receptor LXR-beta (Homo sapiens) (UniProt P55055); experiment: nonspecific reporter activation via LXR – cell-based, luminescence, HEK293, H. contortus campaign, counter-screen for hcDAF-12 agonist project, confirmation (AID 743027); conditions: HEK293 Gal4-LXR tk-luc reporter, 24 h, at 6.8 µM, active compounds read high, normalized: DMSO 0%, positive control 100%
# Procedure, shortened: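 material = Gal4-LXR and tk-luc reporter transfected HEK293 cells | benchmarks = DMSO low control, positive-control high control | compound dosing = one nominal 6.8 µM dose, 0.68% DMSO | repeats = three replicates per compound | times = 24 h compound exposure at 37 °C, 5% CO2 | detection = One-Glo luciferase luminescence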
# [2] = tested on: Nuclear hormone receptor DAF-12 (Haemonchus contortus); experiment: hcDAF-12 luciferase reporter activation, retest – cell-based, luminescence, HEK293, lit1-tk-luc, triplicate, confirmation (AID 743032;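 active means mean activation across triplicate tests above the threshold derived from the earlier primary screen, cut at about 5.5% in these data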;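 further: 0% = DMSO only wells and 100% = 3 µM Δ7-dafachronic acid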); conditions: HEK293 hcDAF-12 lit1-tk-luc reporter, at 6.8 µM, active compounds read high, % of Δ7-dafachronic acid response
# [3] = tested on: DAF-12 nuclear receptor (Heterodera glycines), GAL4-LBD fusion; experiment: hgDAF-12 GAL4 fusion reporter activation, retest – cell-based, luminescence, HEK293, GAL4-LBD fusion, confirmation (AID 743050;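 active means mean activation over triplicate wells above the hit cutoff derived from the earlier primary screen, cut at about 11% in these data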;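 further: 0% = DMSO low control and 100% = 2 mM sodium butyrate high control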); conditions: HEK293 GAL4-hgDAF12 luciferase reporter, agonist mode; at 6.8 µM; active compounds read high; percent of butyrate response
# [4] = target: Oxysterols receptor LXR-beta (Homo sapiens) (UniProt P55055); experiment: nonspecific reporter activation via LXR – cell-based, luminescence, HEK293, H. glycines campaign, counter-screen for hgDAF-12 agonist project, confirmation (AID 743051;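 active means mean activation of the triplicate above a set limit carried over from the primary screen, none filed active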); conditions: HEK293 Gal4-LXR luciferase reporter, 24 h; at 6.8 µM; active compounds read high
# Procedure, shortened: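 System: Gal4-LXR luciferase reporter HEK293 cells / Compound: single nominal test compound dose of 6.8 µM / Times: 24 h exposure, 37 °C / Technique: One-Glo luminescence after 15 min / Read-out basis: % activation versus DMSO and positive controls / Benchmarks: DMSO low control, 0.68% final / Replication: n 3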
# [5] = target: Galanin receptor type 2 (Homo sapiens) (UniProt O43603); experiment: blockers of human galanin receptor 2 – cell-based, confirmation (AID 866; in the data active means inhibition above about 27%;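 further: cells stimulated with galanin at about its EC80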); conditions: GALR2-expressing cells, antagonist mode, at 4 µM, active compounds read high
# [6] = nonspecific BLA reporter inhibition – CHO NFAT-bla cells, FRET readout, counter-screen for GALR2 antagonist project, confirmation (AID 867;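 active means inhibition above the mean inhibition across tested compounds plus 3 SD, cut at about 27% in these data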;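 further: 0% = 500 nM thapsigargin stimulated wells and 100% = unstimulated BSA only wells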); conditions: beta-lactamase FRET, thapsigargin-stimulated, at 4.2 µM, active compounds read high
# Sequence of Oxysterols receptor LXR-beta (Homo sapiens) (P55055 whole entry, looked up, the tested form may be a part): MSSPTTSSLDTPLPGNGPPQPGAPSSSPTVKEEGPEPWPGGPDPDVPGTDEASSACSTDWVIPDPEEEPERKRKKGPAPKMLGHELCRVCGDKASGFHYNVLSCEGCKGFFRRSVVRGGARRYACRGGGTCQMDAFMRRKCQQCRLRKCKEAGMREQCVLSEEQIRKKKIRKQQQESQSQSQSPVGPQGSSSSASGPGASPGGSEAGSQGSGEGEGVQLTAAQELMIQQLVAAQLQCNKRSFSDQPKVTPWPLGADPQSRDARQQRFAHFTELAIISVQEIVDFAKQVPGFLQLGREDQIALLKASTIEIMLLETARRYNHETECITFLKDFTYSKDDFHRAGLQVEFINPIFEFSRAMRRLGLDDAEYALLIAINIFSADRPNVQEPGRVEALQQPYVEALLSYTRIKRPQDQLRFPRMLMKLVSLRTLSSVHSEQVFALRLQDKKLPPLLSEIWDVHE
# Sequence of Galanin receptor type 2 (Homo sapiens) (O43603 whole entry, looked up): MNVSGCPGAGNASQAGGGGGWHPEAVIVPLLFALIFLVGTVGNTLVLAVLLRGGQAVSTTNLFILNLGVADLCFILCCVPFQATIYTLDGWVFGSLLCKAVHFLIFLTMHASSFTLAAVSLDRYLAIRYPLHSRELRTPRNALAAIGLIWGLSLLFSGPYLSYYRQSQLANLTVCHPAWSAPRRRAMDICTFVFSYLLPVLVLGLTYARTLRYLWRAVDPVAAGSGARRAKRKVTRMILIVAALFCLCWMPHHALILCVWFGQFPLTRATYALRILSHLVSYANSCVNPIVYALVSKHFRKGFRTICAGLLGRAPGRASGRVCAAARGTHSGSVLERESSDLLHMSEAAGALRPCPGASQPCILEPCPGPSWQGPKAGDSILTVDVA
structure (smiles),measurement,setting,value
CN1CCc2ccccc2C1Cc1ccccc1NC(=O)c1sc2ccccc2c1Cl (centres undefined),activation,[1],-0.05%
same,activation,[2],1.76%
Cn1ccnc1SCC(=O)Nc1ccc2c(c1)OCCO2,activation,[1],0.85%
same,activation,[2],2.69%
O=C(CN1CCCCC1)NC(=O)Nc1ccccc1F,activation,[1],0.17%
same,activation,[2],1.2%
COc1ccccc1C(=O)NCc1nnc(SC(C)C(=O)Nc2nccs2)n1C (centres undefined),activation,[1],-0.14%
same,activation,[2],4.95%
C(=N\Nc1ccc2ccccc2n1)/c1ccc2c(c1)OCO2,activation,[1],1.28%
same,activation,[2],4.85%
Nc1ccc2[nH]c(=S)sc2c1,activation,[1],0.01%
same,activation,[2],2.92%
NC(=O)Nc1ccccc1C(=O)NCCc1ccccc1,activation,[1],0.34%
same,activation,[2],4.12%
Fc1ccc2nc(Nc3nc4c(s3)CCCC4)sc2c1,activation,[1],1.24%
same,activation,[2],11.5% (active)
CCc1cc2c(=O)c(-c3ccon3)c(N)oc2cc1OC,activation,[1],0.84%
same,activation,[2],6.18% (active)
Cn1c(=O)c(C(=O)Nc2ncccn2)c(O)c2ccccc21,activation,[1],0.73%
same,activation,[2],15.3% (active)
CC(C)C(=O)Nc1ccc2c(c1)oc1ccccc12,activation,[1],0.52%
same,activation,[2],5.43%
Cc1cccnc1NC(=O)Cn1c(=O)oc2ccccc21,activation,[1],-0.23%
same,activation,[2],1.31%
Cc1cccc(-c2nc3ccccc3c(=O)n2NC(=O)Cc2ccc(Cl)cc2)c1,activation,[1],-0.04%
same,activation,[2],0.97%
COc1ccc(C2CC(c3cccs3)=Nc3ccccc3S2)cc1OC (centres undefined),activation,[1],-0.03%
same,activation,[2],2.78%
OC(COc1ccc2ccccc2c1)CN1CCOCC1 (centres undefined),activation,[1],0.33%
same,activation,[2],8.99% (active)
CC(=O)N1C(=O)/C(=C2\SC(=S)N(NC(=O)c3ccc(O)cc3)C2=O)c2ccccc21,activation,[1],-0.17%
same,activation,[2],1.25%
NNC(=O)C1CCCn2c1nc1sc3c(c1c2=O)CCCC3 (centres undefined),activation,[1],-0.2%
same,activation,[2],4.24%
CCS(=O)(=O)c1cc([N+](=O)[O-])c(Sc2ccccc2N)s1,activation,[1],0.38%
same,activation,[2],7.39% (active)
CC(C#N)OC(=O)c1cccnc1SCC(=O)Nc1ccc2c(c1)OCO2 (centres undefined),activation,[1],0.05%
same,activation,[2],5.55%
O=C(NC1CCCCC1)C(c1cc2ccccc2o1)n1c(=O)c(-c2ccco2)nc2ccccc21 (centres undefined),activation,[1],0.03%
same,activation,[2],5.1%
O=C(CSC(=S)N1CCOCC1)c1ccccc1,activation,[1],1%
same,activation,[2],5.12%
NC(=O)c1c(NC(=O)c2ccccc2)sc2c1CCCC2,activation,[1],1.21%
same,activation,[2],13.6% (active)
O=C(O)c1ccccc1CSc1nc2ccccc2s1,activation,[1],0.24%
same,activation,[2],9.05% (active)
CCCCN(C)C(=O)c1ccc2c(c1)N(CC)C(=O)c1ccccc1S2(=O)=O,activation,[1],-0.28%
same,activation,[2],0.81%
Cc1ccccc1C(=O)N[C@H](C(=O)N1CCC[C@H]1C(=O)NCc1ccccc1)C(C)C,activation,[1],-0.15%
same,activation,[2],0.18%
CCS(=O)(=O)N1Cc2ccccc2CC1C(=O)Nc1nc2ccc(F)cc2s1 (centres undefined),activation,[1],0.39%
same,activation,[2],6.53% (active)
COc1ccc(Nc2nc(-c3ccccc3)cs2)cc1,activation,[1],1.88%
same,activation,[2],18.8% (active)
Cc1cnc(NC(=O)c2ccc(Cl)nc2)s1,activation,[1],0.78%
same,activation,[2],11.4% (active)
N#Cc1c(NC(=O)C2CCCO2)sc2c1CCCCC2 (centres undefined),activation,[1],1.18%
same,activation,[2],6.65% (active)
O=C(NC(Cc1c[nH]c2ccccc12)C(=O)O)/C(=C/c1ccco1)NC(=O)c1ccccc1 (centres undefined),activation,[1],0.05%
same,activation,[2],3.64%
Cc1c(C(=O)Nc2ccccn2)oc2ccc(Br)cc12,activation,[1],1.8%
same,activation,[2],15.4% (active)
O=C(O)c1[nH]c2ccccc2c1C(c1cccc(O)c1)c1c(C(=O)O)[nH]c2ccccc12,activation,[1],-0.02%
same,activation,[2],4.41%
Cc1cccc(C(=O)N2CCc3c([nH]c4ccccc34)C2CC(C)C)n1 (centres undefined),activation,[1],0.01%
same,activation,[2],6.29% (active)
O=C(c1cc(-c2ccccc2O)on1)N1CCCC1,activation,[1],0.82%
same,activation,[2],6.57% (active)
COc1ccccc1NC(=O)c1ccc(C)s1,activation,[1],0.6%
same,activation,[2],8.4% (active)
COc1ccccc1OCC(=O)O/N=C(\N)c1ccccn1,activation,[1],0.86%
same,activation,[2],5.68% (active)
COc1ccc(-c2c3c(=O)n(C)c(=O)n(C)c3cn2-c2cccc(OC)c2)cc1,activation,[1],-0.23%
same,activation,[2],3.87%
O=c1[nH]c(CCl)nc2cc(-c3ccc(Cl)cc3)sc12,activation,[1],0.52%
same,activation,[2],1.27%
Cc1cc(C)nc(Nc2n[nH]c(-c3ccccc3N)n2)n1,activation,[1],2.12%
same,activation,[2],8.91% (active)
COc1ccccc1OCc1nc2ccccc2s1,activation,[1],1.64%
same,activation,[2],17.7% (active)
Nc1ccccc1/C=N\N=C/c1ccccc1N,activation,[1],1.76%
same,activation,[2],12.4% (active)
CCOc1ccc(C2c3[nH]c4ccccc4c3CCN2Cc2cn(CC)nc2C)cc1 (centres undefined),activation,[1],-0.18%
same,activation,[2],3.63%
COc1ccc(-c2cn3ccc(C)cc3n2)cc1,activation,[1],1.71%
same,activation,[2],9.09% (active)
COc1ccc2nc(-c3ccccn3)ccc2c1,activation,[1],1.86%
same,activation,[2],11.8% (active)
same,activation,[3],16.7% (active)
same,activation,[4],1.05%
Brc1ccc(-c2noc(-c3ccccc3)n2)o1,activation,[1],0.77%
same,activation,[2],7.78% (active)
same,activation,[3],18.7% (active)
same,activation,[4],0.75%
O=C(c1cnn(-c2ccc(Cl)cc2)c1)c1ccccc1O,activation,[1],1.48%
same,activation,[2],7.41% (active)
same,activation,[3],12.9% (active)
same,activation,[4],0.81%
Brc1ccccc1C1N=C(c2ccccc2)NO1 (centres undefined),activation,[1],1.08%
same,activation,[2],11.3% (active)
same,activation,[3],19.6% (active)
same,activation,[4],0.87%
Cc1cccc(/C(N)=N/OC(=O)c2ccccc2Cl)c1,activation,[1],2.08%
same,activation,[2],15.3% (active)
same,activation,[3],21.4% (active)
same,activation,[4],1.18%
OC(c1ccccc1)c1nc(-c2cnc3ccccc3c2)cs1 (centres undefined),activation,[1],1.85%
same,activation,[2],6.14% (active)
same,activation,[3],26.4% (active)
same,activation,[4],0.98%
Cc1cccc(NC(=O)c2ccc3ccccc3n2)n1,activation,[1],1.06%
same,activation,[2],10.5% (active)
same,activation,[3],17% (active)
same,activation,[4],0.69%
Oc1cccc2ccc(/C=C/c3ccc(Br)s3)nc12,activation,[1],1.05%
same,activation,[2],13.8% (active)
same,activation,[3],15.8% (active)
same,activation,[4],0.56%
Cc1ccc(-n2cc3ccc([N+](=O)[O-])cc3n2)cc1,activation,[1],2.14%
same,activation,[2],6.7% (active)
same,activation,[3],22.6% (active)
same,activation,[4],0.97%
CC(=O)Nc1cccc(C(=O)OCC(=O)c2ccc3c(c2)OCO3)c1,activation,[1],1.92%
same,activation,[2],8.03% (active)
same,activation,[3],16.6% (active)
same,activation,[4],1.1%
Cn1c(-c2ccco2)nc2cc3ccccc3cc21,inhibition,[5],32.7% (active)
same,inhibition,[6],15.4%
same,activation,[1],2.33%
same,activation,[2],17.3% (active)
Cc1cc(N=Nc2ccc3ccccc3c2)ccc1O,activation,[1],1.85%
same,activation,[2],8.43% (active)
same,activation,[3],24.5% (active)
same,activation,[4],1.16%
Oc1ccccc1-c1cc(-c2ccc(Cl)cc2)n[nH]1,activation,[1],1.85%
same,activation,[2],14.7% (active)
same,activation,[3],29.5% (active)
same,activation,[4],1.15%
O=C(Nc1ncccc1O)c1ccc(C(=O)c2ccccc2)cc1,activation,[1],1.21%
same,activation,[2],8.51% (active)
same,activation,[3],84.2% (active)
same,activation,[4],0.71%
Cc1ccsc1C(=O)N/N=C/c1ccc([N+](=O)[O-])cc1,activation,[3],15.8% (active)
same,activation,[4],0.59%
NC(=O)c1ccccc1N=Cc1ccc2ccccc2c1,activation,[1],0.6%
same,activation,[2],5.79% (active)
same,activation,[3],15.7% (active)
same,activation,[4],0.4%
CCOC(=O)c1cn[nH]c1NC(=S)Nc1ccccc1,activation,[1],1.51%
same,activation,[2],4.78%
same,activation,[3],15.6% (active)
same,activation,[4],1.01%
Clc1ccc(Nc2ccc3ccccc3n2)cc1,activation,[1],2.07%
same,activation,[2],15% (active)
same,activation,[3],28.6% (active)
same,activation,[4],1.31%
Brc1ccc2nc(N3CCCC3)sc2c1,activation,[1],0.77%
same,activation,[2],5.13%
same,activation,[3],12.5% (active)
same,activation,[4],0.64%
O=C(NC(=O)c1ccccc1)Nc1ccccc1O,activation,[1],1.94%
same,activation,[2],13.2% (active)
same,activation,[3],19.6% (active)
same,activation,[4],1.13%
O=C(Nc1ccccc1)Nc1nc2ccccc2s1,activation,[1],1.95%
same,activation,[2],9.44% (active)
same,activation,[3],20.4% (active)
same,activation,[4],1.06%
COc1ccc(C2=NN(C(=O)c3ccccc3C(=O)O)C(c3ccccc3O)C2)cc1 (centres undefined),activation,[1],0.16%
same,activation,[2],2.72%
same,activation,[3],4.93%
same,activation,[4],0.19%
Cc1ccc(NC(=O)c2cc3ccccc3o2)cc1,activation,[1],1.5%
same,activation,[2],7.27% (active)
same,activation,[3],22% (active)
same,activation,[4],0.74%
c1cnc(N2CCN(c3ccc4ccccc4n3)CC2)nc1,activation,[1],0.85%
same,activation,[2],5.39%
same,activation,[3],16.9% (active)
same,activation,[4],0.78%
Cn1c(NC(=O)c2ccccc2)nc2ccccc21,activation,[1],1.51%
same,activation,[2],16.7% (active)
same,activation,[3],19.1% (active)
same,activation,[4],0.86%
Cc1ccnc(NC(=O)CCNS(=O)(=O)c2ccc(C)c(C)c2)c1,activation,[1],1.16%
same,activation,[2],5.73% (active)
same,activation,[3],17.9% (active)
same,activation,[4],0.55%
Cc1ccc(OCc2nc3ccccc3n2C)cc1,activation,[1],1.32%
same,activation,[2],5.18%
Cc1ccc(SCCSc2ncccn2)cc1,activation,[1],1.19%
same,activation,[2],7.13% (active)
same,activation,[3],14.6% (active)
same,activation,[4],0.89%
